Active and inactive are the calls of the source. No cut-off for these calls is given here.
Columns and labels:
[1] = target: T1, Protein deacetylase HDAC6 (Homo sapiens) (UniProt Q9UBN7); assay: Inhibition of HDAC6 in human MV4-11 cells assessed as increase in acetylation of alpha tubulin at 0.25 uM by Western blot analysis; assay type: cell-based
T1 sequence (whole entry): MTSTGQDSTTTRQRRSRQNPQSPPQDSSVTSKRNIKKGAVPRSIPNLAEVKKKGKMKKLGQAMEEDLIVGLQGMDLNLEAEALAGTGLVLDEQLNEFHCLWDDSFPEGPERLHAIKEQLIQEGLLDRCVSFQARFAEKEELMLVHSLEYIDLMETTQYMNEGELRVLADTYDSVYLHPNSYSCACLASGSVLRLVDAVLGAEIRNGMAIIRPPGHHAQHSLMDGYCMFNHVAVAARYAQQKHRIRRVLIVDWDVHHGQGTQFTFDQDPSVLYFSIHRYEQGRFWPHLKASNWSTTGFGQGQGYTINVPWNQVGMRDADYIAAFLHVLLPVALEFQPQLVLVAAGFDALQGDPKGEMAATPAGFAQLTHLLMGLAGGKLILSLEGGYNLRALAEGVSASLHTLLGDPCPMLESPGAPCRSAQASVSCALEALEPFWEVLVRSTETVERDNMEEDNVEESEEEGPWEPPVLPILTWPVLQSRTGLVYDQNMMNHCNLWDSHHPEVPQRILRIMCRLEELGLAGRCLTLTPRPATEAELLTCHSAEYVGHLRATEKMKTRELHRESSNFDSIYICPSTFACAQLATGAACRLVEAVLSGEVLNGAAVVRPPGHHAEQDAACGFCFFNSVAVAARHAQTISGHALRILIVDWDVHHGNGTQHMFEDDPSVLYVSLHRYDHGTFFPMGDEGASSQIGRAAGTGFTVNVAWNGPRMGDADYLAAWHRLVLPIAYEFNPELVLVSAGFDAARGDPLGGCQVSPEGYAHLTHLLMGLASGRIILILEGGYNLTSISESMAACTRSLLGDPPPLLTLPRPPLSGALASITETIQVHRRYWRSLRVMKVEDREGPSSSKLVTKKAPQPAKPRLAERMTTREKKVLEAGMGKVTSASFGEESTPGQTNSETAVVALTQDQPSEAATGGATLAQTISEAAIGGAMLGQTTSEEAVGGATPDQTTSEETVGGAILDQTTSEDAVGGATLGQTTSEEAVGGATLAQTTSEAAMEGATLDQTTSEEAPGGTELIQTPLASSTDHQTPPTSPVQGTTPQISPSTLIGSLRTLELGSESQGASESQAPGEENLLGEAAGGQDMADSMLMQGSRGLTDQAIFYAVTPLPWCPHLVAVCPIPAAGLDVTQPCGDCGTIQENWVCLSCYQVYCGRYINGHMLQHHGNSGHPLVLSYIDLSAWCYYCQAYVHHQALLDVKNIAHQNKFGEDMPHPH
Outline: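 MV4-11 cells incubated with compound for 6 h (0.25–1 μM range), then lysed in RIPA buffer. Lysates were BCA-quantified and run on 4–20% SDS-PAGE, then transferred to nitrocellulose and blocked in 5% milk/PBST. Primary anti-acetyl-α-tubulin mouse monoclonal and HSC70 (1:1000) were applied overnight at 4 °C, followed by HRP anti-mouse (1:5000) and ECL detection.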

[2] = target: T1, Protein deacetylase HDAC6 (Homo sapiens); assay: Inhibition of HDAC6 in human HeLa cells assessed as acetylation of alpha tubulin accumulation at 0.1 uM by DAPI staining based immunofluorescent assay; assay type: cell-based
Outline: (§1)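 HeLa cells plated to sub-confluency and treated after 24 h with compound at 0.1 or 2 μM for 6 h; DMSO served as vehicle control. Cells were fixed (4% formaldehyde), permeabilized (1% Triton X-100) and blocked in 5% BSA for 1 h at room temperature. Staining used anti-acetyl-α-tubulin (1:100) plus anti-acetyl-H3 Lys18 (1:50) with DAPI counterstain, then imaging and quantification. Values are the mean of duplicates.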

[3] = target: T1, Protein deacetylase HDAC6 (Homo sapiens); assay: Inhibition of HDAC6 in human HeLa cells assessed as acetylation of alpha tubulin accumulation at 2 uM by DAPI staining based immunofluorescent assay; assay type: cell-based; outline: as §1
[4] = system: RPMI-8226; assay: Anti-proliferative activity against human RPMI-8226 cells assessed as cell viability measured after 72 hrs by Cell-Titer assay; assay type: functional, cell-based; conditions: RPMI-8226, 72 h
Outline: (§2)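 Cells in RPMI-1640 with 10% FBS (AML3 in IMDM with 10% FBS). Cells were plated in 96-well plates, and after 24 h compounds or vehicle (0.5% DMSO) were added. CellTiter-Blue was added after 72 h and fluorescence was read at 560/590 nm. IC50 was obtained by non-linear regression.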

[5] = system: MM1.S; assay: Anti-proliferative activity against human MM1.S cells assessed as cell viability measured after 72 hrs by Cell-Titer assay; assay type: functional, cell-based; outline: as §2
[6] = system: U-87 MG; assay: Anti-proliferative activity against human U87G cells assessed as cell viability measured after 72 hrs by Cell-Titer assay; assay type: functional, cell-based, U-87MG ATCC
Outline: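 U87G cells grown in EMEM with 10% FBS were plated in 96-well plates and dosed after 24 h, with 0.5% DMSO as vehicle. CellTiter-Blue read-out at 560/590 nm fluorescence after 72 h. IC50 by non-linear regression.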

[7] = system: MOLM-13; assay: Anti-proliferative activity against human MOLM-13 cells assessed as cell viability measured after 72 hrs by Cell-Titer assay; assay type: functional, cell-based; conditions: MOLM-13, 72 h; outline: as §2
[8] = system: MV4-11; assay: Anti-proliferative activity against human MV4-11 cells assessed as cell viability measured after 72 hrs by Cell-Titer assay; assay type: functional, cell-based; conditions: MV4-11, 72 h
Outline: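 MV4-11 cells grown in IMDM with 10% FBS were plated in 96-well plates. After 24 h, compounds or vehicle (0.5% DMSO) were added. After 72 h, CellTiter-Blue was added and fluorescence was read at 560/590 nm. IC50 came from non-linear regression.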

[9] = system: Jurkat; assay: Anti-proliferative activity against human Jurkat cells assessed as cell viability measured after 72 hrs by Cell-Titer assay; assay type: functional, cell-based; outline: as §2
[10] = system: OCI-AML-3; assay: Anti-proliferative activity against human AML-3 cells assessed as cell viability measured after 72 hrs by Cell-Titer assay; assay type: functional, cell-based; conditions: OCI-AML-3, 72 h; outline: as §2
[11] = Anti-proliferative activity against human AR230 cells assessed as cell viability measured after 72 hrs by Cell-Titer assay; assay type: functional, cell-based
Outline: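 AR230 cells were maintained in RPMI-1640 with 10% FBS, 2 mM L-glutamine and 1 μM imatinib. Cells were plated in 96-well plates and dosed after 24 h, with 0.5% DMSO as vehicle. CellTiter-Blue fluorescence was read at 560/590 nm after 72 h. IC50 by non-linear regression.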

[12] = system: BV-173; assay: Anti-proliferative activity against human BV-173 cells assessed as cell viability measured after 72 hrs by Cell-Titer assay; assay type: functional, cell-based; conditions: BV-173, 72 h; outline: as §2
[13] = system: HeLa; assay: Anti-proliferative activity against human HeLa cells assessed as cell viability measured after 72 hrs by Cell-Titer assay; assay type: functional, cell-based
Outline: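 HeLa cells grown in DMEM with 10% FBS were plated in 96-well plates. After 24 h they were treated with compound or 0.5% DMSO vehicle. CellTiter-Blue was added at 72 h and read at 560/590 nm fluorescence. IC50 from non-linear regression.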

[14] = Anti-proliferative activity against human MRC9 cells assessed as cell viability measured after 72 hrs by Cell-Titer assay; assay type: functional, cell-based; conditions: MRC9, 72 h; outline: as §2

Row | SMILES | Activity [1] | Activity [2] | Activity [3] | IC50 [4] [µM] | IC50 [5] [µM] | IC50 [6] [µM] | IC50 [7] [µM] | IC50 [8] [µM] | IC50 [9] [µM] | IC50 [10] [µM] | IC50 [11] [µM] | IC50 [12] [µM] | IC50 [13] [µM] | IC50 [14] [µM]
1 | O=C(NO)c1ccc(CN(Cc2cccnc2)S(=O)(=O)c2cc(F)c(F)c(F)c2F)cc1 | Active | inactive | Active | 0.7 | 0.7 | 2 | 2 | 0.6 | 1.9 | 3.3 | 1.5 | 1.7 | 3.5 | > 50
2 | O=C(CCCCCCNC(=O)c1cnc(N(c2ccccc2)c2ccccc2Cl)nc1)NO [CITARINOSTAT] | Active | inactive | inactive | 6.5 | 1.6 | 9.1 | 13.5 | 1.2 | 1.2 | 7.7 | 4.3 | 0.9 | 7 | 30.4
